# Compounds with a hit are over-represented: about 6.8% of the library has one in this group of screens.
# HSF1 activator: increases HSF-1 driven luciferase reporter signal; NIH3T3-HGL HSF-1 luciferase reporter, MG132, 8 h; 100% = twice DMSO control signal; 300,000 tested, 1.7% active; AID 504408; activation, % at 9 µM;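 active means mean replicate activation of at least 50% with a set share of replicates each reaching 50%; inconclusive means only one of those two conditions met; inactive means mean below 50% and too few replicates reaching it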;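 further: 0% = median of the neutral control wells and 100% = twice that signal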
# AI-2 QS modul: modulators of Vibrio harveyi AI-2 quorum sensing system; Vibrio harveyi JMH597 AI-2 luminescence/OD600 ratio, 9 h; active compounds read low; strain lacks LuxN and CqsS sensors; 0 = neutral-control median; AID 2094; 300,000 tested, 0.4% active; activity change, % at 7.5 µM; in the data active means activity change below about -75%, passing the limit was not always enough; inconclusive means no clear call, values can overlap the other calls;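 further: luminescence divided by OD600 gain over 9 h not by final OD600 alone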
# HSF1 inh: HSF1 inhibition | NIH3T3-HGL HSE-luciferase, MG132-induced, luminescence 8 h; active compounds read low | activity change, negative = inhibition, % at 7.5 µM (by protocol) | 300,000 tested, 0.77% active;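 active means more than half of replicate wells show activity change below -50%, luminescence cut by over half; inconclusive means some wells, but at most half, below -50%; inactive means no replicate well below -50%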;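 further: luciferase reports HSF-1 transcriptional activity via heat shock element; 0% = median of DMSO wells and -100% = zero luminescence signal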
# PHOSPHO1 block: inhibitors of human PHOSPHO1 phosphatase. Q8TCT1. recombinant PHOSPHO1, absorbance phosphatase assay. inhibition, % at 13.3 µM. 290,000 tested, 1.1% active. AID 1565; in the data active means inhibition above about 60%
# Target sequence (Q8TCT1 whole entry, looked up): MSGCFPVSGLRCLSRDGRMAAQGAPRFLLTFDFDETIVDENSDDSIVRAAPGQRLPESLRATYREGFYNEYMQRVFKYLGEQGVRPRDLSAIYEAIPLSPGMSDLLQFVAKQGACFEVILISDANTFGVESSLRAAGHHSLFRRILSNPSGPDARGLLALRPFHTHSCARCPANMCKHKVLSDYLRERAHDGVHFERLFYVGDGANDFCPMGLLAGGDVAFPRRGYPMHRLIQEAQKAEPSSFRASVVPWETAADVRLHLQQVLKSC
# ALR inh: human ALR oxidase inhibition via reduced H2O2; inhibition, % (no concentration beside the values); purified ALR, DTT oxidation, H2O2 HRP-luminol luminescence; 290,000 tested, 3.8% active; AID 485317;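 active means mean replicate inhibition above about 79%, with every replicate also reaching it, limit read from the data; inconclusive means only one of the two criteria met; inactive means mean below limit and not every replicate reaching it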
# Target sequence (P55789 whole entry, looked up): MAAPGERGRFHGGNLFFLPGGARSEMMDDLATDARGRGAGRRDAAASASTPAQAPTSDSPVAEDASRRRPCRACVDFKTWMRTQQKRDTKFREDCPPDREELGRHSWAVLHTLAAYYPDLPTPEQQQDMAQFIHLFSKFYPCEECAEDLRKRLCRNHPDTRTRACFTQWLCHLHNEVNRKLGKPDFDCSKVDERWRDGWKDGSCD
# HCV core dimer: blocks dimerization of HCV core protein | TR-FRET GST/Flag-core106 dimerization, 1536-well | inhibition, % at 5 µM | 300,000 tested, 0.33% active | AID 1899;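 active means inhibition above the mean of all tested compounds plus 3 SD, set per screening campaign, cut at about 45% in these data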
#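 System – GST-tagged and Flag-tagged HCV core protein residues 1-106 · Repeats – one well for each compound · Technique – TR-FRET 671 and 617 nm emission · Doses – one concentration, 5 µM, in 0.5% DMSO · Times – 4 h, 22.5 °C incubation · Also added – Eu donor and XL665 acceptor anti-tag antibodies · Measure – percent inhibition of core106 dimerization signal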
# The depositor's hits bear a star; u = inconclusive; x = no result shown.
SMILES,HSF1 activator,AI-2 QS modul,HSF1 inh,PHOSPHO1 block,ALR inh,HCV core dimer
O=C(Cn1cnc([N+](=O)[O-])n1)NC1CC1,-1,8,-7,68*,-33,2
CC1(C)CC(=O)C2=C(C1)OC(N)=C(C#N)C2c1ccccc1 (configuration not stated),-61,8,-54*,-2,6,2
CC(Sc1nnc(Nc2ccccc2F)s1)C(=O)NC1CC1 (configuration not stated),x,x,x,x,1,x
Nn1c(SCC(=O)N2CCOCC2)nnc1C1CC1,83*,-2,26,11,-1,-6
COc1cc(OC)cc(C(=O)O/N=C(\N)c2ccccn2)c1,55*,21,30,8,5,1
CC1CCCC(NC(=O)CCn2c(=S)oc3ccccc32)C1C (configuration not stated),5,8,-2,27,15,0
COc1ccc(NC(=O)CCC(=O)Nc2nnc(C3CCCCC3)s2)c(OC)c1,-9,17,-4,29,-11,11
CCN(C(=O)COC(=O)CN(C)S(=O)(=O)c1ccc(NC(C)=O)cc1)C1CCS(=O)(=O)C1 (configuration not stated),-6,17,-1,34,-6,1
Cc1oc(S(=O)(=O)N(C)C)cc1C(=O)Nc1ccc(Cl)cc1,55*,26,15,20,-4,0
CN(C)c1ccc(/C=N/NC(=O)c2ccccc2Cl)cc1,-60,-5,u,-5,98*,-3
CN(C)c1ccc(CN(Cc2ccco2)C(=O)c2ccco2)cc1,14,46,-5,22,99*,2
Cc1cc(C)c(C(=O)COC(=O)c2nn(C)c(=O)c3ccccc23)cc1C,x,x,x,x,1,x
CC(=O)c1ccc(-n2c(CCC(=O)O)ccc2-c2cccs2)cc1,-4,14,-9,38,42,14
Cc1cc(C(=O)C(=O)O)c(C)n1-c1ccc(Cl)c(Cl)c1,-1,5,-5,12,95*,3
Cc1oc(-c2ccccc2F)nc1CS(=O)CC(=O)NCc1ccc2c(c1)OCO2 (configuration not stated),0,33,2,-5,99*,27
O=C(NCc1ccncc1)NC1CCCCC1,21,1,-1,30,x,-2
CCC(C)[C@H](NC(=O)[C@@H]1CSC2c3ccccc3C(=O)N21)C(=O)N1CCCCC1 (some centres not stated),-3,10,10,65*,-1,5
Cc1cc(N2C(=O)C(O)=C(C(=O)c3ccco3)C2c2cccc(Oc3ccccc3)c2)no1 (configuration not stated),17,30,11,12,94*,6
CCOC(=O)c1c(CSc2ccccc2)n(C)c2cc(Br)c(O)c(CN(C)C)c12,36,8,-2,6,84*,-6
O=C(c1cccc(-n2cccc2)c1)N1CCN(S(=O)(=O)c2ccccc2)CC1,-22,4,-2,x,4,65*
COc1cccc(NC(=S)/C(=C(\[O-])c2ccc([N+](=O)[O-])cc2)[n+]2ccccc2)c1,13,7,4,27,99*,7
Nc1nc2c(s1)C(=O)CC(c1ccccc1)C2 (configuration not stated),23,30,-8,60*,-27,3
Cc1cccc2cc3c(N)c(C(=O)N4CCOCC4)sc3nc12,81*,16,36,-16,6,-23
CCc1cc(C(c2ccc(F)cc2)N2CCOCC2)c(NC(=O)c2ccccc2)s1 (configuration not stated),63*,13,35,37,2,5
O=C(COC(=O)/C=C/c1ccccc1Cl)NC(=O)NCc1ccccc1,x,x,x,x,-4,x
SMILES,HSF1 activator,AI-2 QS modul,HSF1 inh,PHOSPHO1 block,ALR inh,HCV core dimer
COc1cccc(N2C(=NC(=O)COc3ccccc3)SC3CS(=O)(=O)CC32)c1 (configuration not stated),-11,9,-2,33,1,-9
CCCCCCOC(=O)C1=C(C)NC(=O)NC1c1ccc(O)cc1 (configuration not stated),19,30,1,-16,-2,1
CCCCOc1ccc(/C=N/NC(=S)Nc2cccc(C)c2C)cc1,1,15,3,3,-15,5
COc1ccc(C(=O)Nc2c(N)nc[nH]c2=O)cc1,2,34,2,x,-3,3
COc1cc2c(c(OC)c1CC=C(C)C)C[C@H](c1ccc(O)cc1O)CO2,-4,-4,-7,x,-17,1
Cc1ccc(NC(=O)CCN2C(=O)CSC2=O)cc1,-15,5,-14,15,-3,-2
COc1cccc(/C=N/Nc2ccc([N+](=O)[O-])cc2)c1O,u,0,18,-7,x,-14
CCOC(=O)N1CCN(CC(O)c2ccc3cc[nH]c3c2)CC1 (configuration not stated),-10,21,3,0,-4,-4
C(=N\NCc1ccccc1)/c1ccc2nccnc2c1,15,-46,6,12,x,-4
COc1ccc(N2CC(C(=O)NCCc3ccc(OC)c(OC)c3)CC2=O)cc1 (configuration not stated),-7,7,-10,7,-5,1
CN(C)c1ccc(CN2CCCC(O)C2)cc1 (configuration not stated),36,13,1,7,97*,2
CC(C)(C)c1ccc(C(=O)NCC(=O)OCC(=O)c2ccc3c(c2)-c2ccccc2C3)cc1,5,-8,16,-2,-1,-11
Cc1ccccc1NC(NC(=O)OCCn1c([N+](=O)[O-])cnc1C)C(Cl)(Cl)Cl (configuration not stated),0,1,-1,-6,-4,-11
CCCc1cc(=O)n2nc(N3CCC(C(=O)N4CCN(c5cccc(OC)c5)CC4)CC3)sc2n1,17,3,-3,42,53,-12
CCCCCCS(=O)[C@H]1CS(=O)(=O)C[C@@H]1S(=O)CCCCCC (some centres not stated),-4,13,-5,96*,4,2
COc1ccc(C2N(C(=O)CN3CCCC3)CCCN2S(=O)(=O)c2ccccc2)cc1 (configuration not stated),105*,x,52,11,-1,-12
Cc1ccc(S(=O)(=O)N=S(CC2CC2(Cl)Cl)CC2CC2(Cl)Cl)cc1 (configuration not stated),2,36,-3,4,x,-2
C/C(=N\Nc1ccc([N+](=O)[O-])cc1)c1ccc(C#N)cc1,-3,25,-3,3,x,4
CCCS(=O)(=O)NCc1cn2cccc(C)c2n1,13,19,2,5,-1,-2
Cc1csc(-c2cnn(-c3ccccc3)c2NC(=O)c2cccc(C(F)(F)F)c2)n1,81*,17,48,-11,-5,-5
CN(C)C(=S)Nc1nc2ccccc2s1,83*,46,45,-18,x,x
CN1CCc2nc(SCC(=O)Nc3ccc(OC(F)(F)F)cc3)c(C#N)c(-c3cccs3)c2C1,46,52,13,14,99*,18
Cc1ccccc1/C=C/c1nc2ccccc2c(=O)[nH]1,33,5,27,1,x,-4
CC1=CC(C)C2C(=O)N(CCC[N+](C)(C)C)C(=O)C2C1 (configuration not stated),13,13,-2,94*,3,3
O=C(CSc1nc2ccccc2c(=O)n1NC(=O)Cc1ccccc1)NCc1ccccc1,23,23,3,10,-15,-4
